This is an account of results in ChEMBL document CHEMBL2016516, “Design, synthesis and biological evaluation of novel chalcone derivatives as antitubulin agents” (Bioorg Med Chem, 2012).

In brackets after ≈: the same amount, converted by molar mass.

Experiment [1] in a line: Inhibition of bovine tubulin polymerization after 20 mins by spectrophotometry. On the set-up: species or system Bos taurus. A digest of the protocol:
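Tubulin was purified from bovine brain. Varying compound concentrations were preincubated with 10 µM tubulin in glutamate buffer at 30 °C, then cooled to 0 °C. GTP was added and the mixtures were moved to 0 °C cuvettes. They were then warmed to 30 °C in a recording spectrophotometer, with assembly followed turbidimetrically.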

The test system of a further experiment is A549. The experiment in a line: Antiproliferative activity against human A549 cells after 48 hrs by MTT assay. It is filed as functional, cell-based. To be noted: A549, 48 h. The method in brief:
(§1)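 Cells grown to log phase in RPMI 1640 with 10% FBS, diluted to 2 × 10⁴ cells/mL and seeded, then incubated 24 h at 37 °C, 5% CO₂ before treatment. Samples at pre-set concentrations were added in six wells, with colchicine and CA-4 as references. After 48 h, MTT in PBS was added for 4 h, followed by extraction solution (10% SDS).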

Experiment [2] concerns MCF7. The experiment in a line: Antiproliferative activity against human MCF7 cells after 48 hrs by MTT assay. Format: functional, cell-based. To be noted: MCF7, 48 h. A digest of the protocol: as §1
In experiment [3] the test system is MCF7. The experiment in a line: Cell cycle arrest in human MCF7 cells assessed as accumulation in G2/M phase at 5 ug/ml after 24 hrs by flow cytometry (reference value: 12.99%). It is filed as functional. On the technique in general: A flow cytometer gives signals particle by particle.
For experiment [4], the system named is MCF7. Nature of the experiment: Cell cycle arrest in human MCF7 cells assessed as accumulation in G0/G1 phase at 5 ug/ml after 24 hrs by flow cytometry (reference value: 47.79%). Format: functional.
Experiment [5] relates to MCF7. The experiment in a line: Cell cycle arrest in human MCF7 cells assessed as accumulation in S phase at 5 ug/ml after 24 hrs by flow cytometry (reference value: 8.06%). It is filed as functional.

In the case of `O=C(/C=C/c1cc(Br)cc(Br)c1Oc1c([N+](=O)[O-])cc(C(F)(F)F)cc1[N+](=O)[O-])c1ccc(Br)cc1`, the IC50 in experiment [1] was 10.01 µg/mL (≈ 14.4 µM); in the experiment on A549, 16.8 µg/mL (≈ 24.2 µM); with MCF7 [2], 2.87 µg/mL (≈ 4.13 µM).

As to `O=C(/C=C/c1cc(Br)cc(Br)c1Oc1c([N+](=O)[O-])cc(C(F)(F)F)cc1[N+](=O)[O-])c1ccc(F)cc1`, the IC50 in experiment [1] is 15.31 µg/mL (≈ 24.1 µM); in the experiment with A549, 120 µg/mL (≈ 190 µM); in the experiment with MCF7 [2] it was 8.06 µg/mL (≈ 12.7 µM).

`O=C(/C=C/c1cc(Cl)ccc1Oc1c([N+](=O)[O-])cc(C(F)(F)F)cc1[N+](=O)[O-])c1ccc(Cl)cc1`: the IC50 in experiment [1] was determined as 4.68 µg/mL (≈ 8.88 µM); with A549, 11.7 µg/mL (≈ 22.2 µM); in the experiment with MCF7 [2], 3.21 µg/mL (≈ 6.09 µM).

`Cc1ccc(C(=O)/C=C/c2cc(Br)ccc2Oc2c([N+](=O)[O-])cc(C(F)(F)F)cc2[N+](=O)[O-])cc1`: the IC50 in experiment [1] was found to be 6.41 µg/mL (≈ 11.6 µM); in the experiment on A549 it was 6.85 µg/mL (≈ 12.4 µM); with MCF7 [2], 0.55 µg/mL (≈ 0.998 µM).

For `O=C(/C=C/c1cc(Cl)ccc1Oc1c([N+](=O)[O-])cc(C(F)(F)F)cc1[N+](=O)[O-])c1ccc(Br)cc1`, the IC50 in experiment [1] amounted to 4.62 µg/mL (≈ 8.08 µM); with A549, 10.9 µg/mL (≈ 19 µM); in the experiment with MCF7 [2], 1.41 µg/mL (≈ 2.47 µM).

Take `COc1ccc(C(=O)/C=C/c2cc(Br)ccc2Oc2c([N+](=O)[O-])cc(C(F)(F)F)cc2[N+](=O)[O-])cc1`: the figures for the IC50 (in experiment [1]; in the experiment with A549; in the experiment on MCF7 [2]) were 4.08 µg/mL (≈ 7.19 µM), 12.6 µg/mL (≈ 22.3 µM) and 2.32 µg/mL (≈ 4.09 µM), respectively.

On to `O=C(/C=C/c1cc(Cl)cc(Cl)c1Oc1c([N+](=O)[O-])cc(C(F)(F)F)cc1[N+](=O)[O-])c1ccc(Cl)cc1`, for which the IC50 in experiment [1] came to 6.34 µg/mL (≈ 11.3 µM); with A549, 17.2 µg/mL (≈ 30.7 µM); in the experiment on MCF7 [2], 4.54 µg/mL (≈ 8.08 µM).

Consider `COc1cc2c(c(OC)c1OC)-c1ccc(OC)c(=O)cc1[C@@H](NC(C)=O)CC2` [COLCHICINE], for which the IC50 in experiment [1] amounted to 1.7 µg/mL (≈ 4.26 µM); with A549 it was 0.74 µg/mL (≈ 1.85 µM); in the experiment with MCF7 [2], 0.51 µg/mL (≈ 1.28 µM). Besides, the Activity is recorded as 78.1% with MCF7 [3], 1.96% with MCF7 [4] and 1.34% in the experiment with MCF7 [5].

Consider `COc1ccc(C(=O)/C=C/c2cc(Cl)cc(Cl)c2Oc2c([N+](=O)[O-])cc(C(F)(F)F)cc2[N+](=O)[O-])cc1`, for which the results for the IC50 (in experiment [1]; in the experiment on A549; in the experiment with MCF7 [2]) were 6.56 µg/mL (≈ 11.8 µM), 12.5 µg/mL (≈ 22.5 µM) and 2.69 µg/mL (≈ 4.83 µM), respectively.

Take `O=C(/C=C/c1cc(Cl)cc(Cl)c1Oc1c([N+](=O)[O-])cc(C(F)(F)F)cc1[N+](=O)[O-])c1ccc(Br)cc1`: the IC50 in experiment [1] was found to be 9.46 µg/mL (≈ 15.6 µM); with A549, 14.5 µg/mL (≈ 23.9 µM); in the experiment with MCF7 [2], 2.6 µg/mL (≈ 4.29 µM).

As to `O=C(/C=C/c1cc(Br)ccc1Oc1c([N+](=O)[O-])cc(C(F)(F)F)cc1[N+](=O)[O-])c1ccc(Cl)cc1`, the values for the IC50 (in experiment [1]; with A549; with MCF7 [2]) were 7.14 µg/mL (≈ 12.5 µM), 16.5 µg/mL (≈ 28.9 µM) and 4.74 µg/mL (≈ 8.29 µM), respectively.

On to `O=C(/C=C/c1cc(Br)ccc1Oc1c([N+](=O)[O-])cc(C(F)(F)F)cc1[N+](=O)[O-])c1ccc(F)cc1`, for which the results for the IC50 (in experiment [1]; with A549; in the experiment with MCF7 [2]) were 12.31 µg/mL (≈ 22.2 µM), 26.3 µg/mL (≈ 47.4 µM) and 6.01 µg/mL (≈ 10.8 µM), respectively.

Turning to `COc1ccc(/C=C\c2cc(OC)c(OC)c(OC)c2)cc1O` [COMBRETASTATIN A4], the IC50 in experiment [1] is 0.81 µg/mL (≈ 2.56 µM); in the experiment on A549 it was 0.53 µg/mL (≈ 1.68 µM); in the experiment with MCF7 [2], 0.43 µg/mL (≈ 1.36 µM).

On to `COc1ccc(C(=O)/C=C/c2cc(Cl)ccc2Oc2c([N+](=O)[O-])cc(C(F)(F)F)cc2[N+](=O)[O-])cc1`, for which the IC50 in experiment [1] was determined as 4.83 µg/mL (≈ 9.24 µM); in the experiment with A549, 11.5 µg/mL (≈ 22 µM); with MCF7 [2] it was 1.83 µg/mL (≈ 3.5 µM).

Regarding `Cc1ccc(C(=O)/C=C/c2cc(Cl)ccc2Oc2c([N+](=O)[O-])cc(C(F)(F)F)cc2[N+](=O)[O-])cc1`, the values for the IC50 (in experiment [1]; in the experiment on A549; with MCF7 [2]) were 1.42 µg/mL (≈ 2.8 µM), 0.95 µg/mL (≈ 1.87 µM) and 0.03 µg/mL (≈ 0.0592 µM), respectively. The Activity is given as 67.93% in the experiment with MCF7 [3], 2.36% with MCF7 [4] and 1.55% in the experiment on MCF7 [5].

Consider `O=C(/C=C/c1cc(Cl)cc(Cl)c1Oc1c([N+](=O)[O-])cc(C(F)(F)F)cc1[N+](=O)[O-])c1ccc(F)cc1`, for which the IC50 in experiment [1] is 9.62 µg/mL (≈ 17.6 µM); in the experiment on A549 it was 29.3 µg/mL (≈ 53.8 µM); with MCF7 [2] it was 5.02 µg/mL (≈ 9.21 µM).

As for `Cc1ccc(C(=O)/C=C/c2cc(Cl)cc(Cl)c2Oc2c([N+](=O)[O-])cc(C(F)(F)F)cc2[N+](=O)[O-])cc1`, the values for the IC50 (in experiment [1]; in the experiment with A549; in the experiment with MCF7 [2]) were 4.87 µg/mL (≈ 9 µM), 10 µg/mL (≈ 18.6 µM) and 0.7 µg/mL (≈ 1.29 µM), respectively.

Regarding `Cc1ccc(C(=O)/C=C/c2cc(Br)cc(Br)c2Oc2c([N+](=O)[O-])cc(C(F)(F)F)cc2[N+](=O)[O-])cc1`, the figures for the IC50 (in experiment [1]; in the experiment on A549; with MCF7 [2]) were 5.68 µg/mL (≈ 9.01 µM), 10.1 µg/mL (≈ 16.1 µM) and 1.44 µg/mL (≈ 2.29 µM), respectively.

Consider `O=C(/C=C/c1cc(Br)cc(Br)c1Oc1c([N+](=O)[O-])cc(C(F)(F)F)cc1[N+](=O)[O-])c1ccc(Cl)cc1`, for which the half-maximal inhibitory concentration (IC50) in experiment [1] stood at 12.6 µg/mL (≈ 19.4 µM); in the experiment with A549, 19.4 µg/mL (≈ 29.9 µM); with MCF7 [2], 6.76 µg/mL (≈ 10.4 µM).

`COc1ccc(C(=O)/C=C/c2cc(Br)cc(Br)c2Oc2c([N+](=O)[O-])cc(C(F)(F)F)cc2[N+](=O)[O-])cc1`: the IC50 in experiment [1] turned out to be 6.02 µg/mL (≈ 9.32 µM); in the experiment with A549, 13.2 µg/mL (≈ 20.4 µM); with MCF7 [2] it was 3.53 µg/mL (≈ 5.46 µM).

Regarding `O=C(/C=C/c1cc(Br)ccc1Oc1c([N+](=O)[O-])cc(C(F)(F)F)cc1[N+](=O)[O-])c1ccc(Br)cc1`, the figures for the IC50 (in experiment [1]; in the experiment on A549; in the experiment with MCF7 [2]) were 6.25 µg/mL (≈ 10.1 µM), 13.7 µg/mL (≈ 22.3 µM) and 2.17 µg/mL (≈ 3.52 µM), respectively.

In the case of `O=C(/C=C/c1cc(Cl)ccc1Oc1c([N+](=O)[O-])cc(C(F)(F)F)cc1[N+](=O)[O-])c1ccc(F)cc1`, the figures for the IC50 (in experiment [1]; in the experiment with A549; in the experiment on MCF7 [2]) were 11.66 µg/mL (≈ 22.8 µM), 23.8 µg/mL (≈ 46.6 µM) and 5.17 µg/mL (≈ 10.1 µM), respectively.

For orientation: IC50 means the concentration needed to halve the response being measured. Read a high IC50 as weaker potency in that assay.
